Source: ChEMBL document CHEMBL4825764, “Flavonoid Monomers as Potent, Nontoxic, and Selective Modulators of the Breast Cancer Resistance Protein (ABCG2)” (J Med Chem, 2021)
Active and inactive are the calls of the source. No cut-off for these calls is given here.

Columns and labels:
[1] = system: 2008; test: Selectivity index, ratio of EC50 for inhibition of MRP1 (unknown origin) expressed in 2008/MRP1 cells assessed as reversal of doxorubicin resistance to Inhibition of BCRP (unknown origin) expressed in MCF7/MX100 cells assessed as reversal of topotecan resistance; type: cell-based; details: Homo sapiens
Outline: (§1)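 Selectivity index is the EC50 against the other transporter's line divided by the EC50 in the BCRP line. All values come from 5-day MTS reversal assays. These use topotecan in HEK293/R2 (0–2000 nM) or MCF7-MX100 (0–100 μM), doxorubicin in 2008/MRP1, and paclitaxel in LCC6MDR, each with modulator at 0–1000 nM.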

[2] = system: L929; test: Cytotoxicity against mouse L929 cells assessed as reduction in cell viability; type: cell-based
[3] = species on record: Homo sapiens; test: Selectivity index, ratio of EC50 for inhibition of MRP1 (unknown origin) expressed in 2008/MRP1 cells assessed as reversal of doxorubicin resistance to EC50 for inhibition of BCRP (unknown origin) transfected in HEK293/R2 cells assessed as reversal of topotecan resistance; type: cell-based; outline: as §1
[4] = species on record: Homo sapiens; test: Selectivity index, ratio of EC50 for inhibition of P-gp (unknown origin) expressed in LCC6MDR cells assessed as reversal of paclitaxel resistance to EC50 for Inhibition of BCRP (unknown origin) expressed in MCF7/MX100 cells assessed as reversal of topotecan resistance; type: cell-based; outline: as §1
[5] = species on record: Homo sapiens; test: Selectivity index, ratio of EC50 for inhibition of P-gp (unknown origin) expressed in LCC6MDR cells assessed as reversal of paclitaxel resistance to EC50 for inhibition of BCRP (unknown origin) transfected in HEK293/R2 cells assessed as reversal of topotecan resistance; type: cell-based; outline: as §1
[6] = system: HEK293; test: Effect on BCRP protein expression in human HEK293/R2 cells at 1 to 3 uM after 24 hrs by flow cytometric analysis; type: functional, cell-based; details: dose 1-3 µM
Outline: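 HEK293/R2 and HEK293/pcDNA3.1 cells were exposed to 0, 1 or 3 μM compound for 24 hr, with 0.1–0.3% DMSO as solvent control. Cells were trypsinized and stained with FITC anti-human BCRP for 45 min at 4 °C, with an IgG2b-FITC isotype control. Surface signal was read by flow cytometry on FL1 over 50,000 events.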

[7] = target: T1, Broad substrate specificity ATP-binding cassette transporter ABCG2 (Homo sapiens, UniProt Q9UNQ0); test: Inhibition of BCRP (unknown origin) expressed in human HEK293/R2 cells assessed as increase in intracellular topotecan accumulation by measuring fold change at 1 uM after 2 hrs in presence of topotecan by flow cytometry analysis relative to control; type: cell-based; details: hek293/r2, 2 h
T1 sequence (Q9UNQ0 whole entry): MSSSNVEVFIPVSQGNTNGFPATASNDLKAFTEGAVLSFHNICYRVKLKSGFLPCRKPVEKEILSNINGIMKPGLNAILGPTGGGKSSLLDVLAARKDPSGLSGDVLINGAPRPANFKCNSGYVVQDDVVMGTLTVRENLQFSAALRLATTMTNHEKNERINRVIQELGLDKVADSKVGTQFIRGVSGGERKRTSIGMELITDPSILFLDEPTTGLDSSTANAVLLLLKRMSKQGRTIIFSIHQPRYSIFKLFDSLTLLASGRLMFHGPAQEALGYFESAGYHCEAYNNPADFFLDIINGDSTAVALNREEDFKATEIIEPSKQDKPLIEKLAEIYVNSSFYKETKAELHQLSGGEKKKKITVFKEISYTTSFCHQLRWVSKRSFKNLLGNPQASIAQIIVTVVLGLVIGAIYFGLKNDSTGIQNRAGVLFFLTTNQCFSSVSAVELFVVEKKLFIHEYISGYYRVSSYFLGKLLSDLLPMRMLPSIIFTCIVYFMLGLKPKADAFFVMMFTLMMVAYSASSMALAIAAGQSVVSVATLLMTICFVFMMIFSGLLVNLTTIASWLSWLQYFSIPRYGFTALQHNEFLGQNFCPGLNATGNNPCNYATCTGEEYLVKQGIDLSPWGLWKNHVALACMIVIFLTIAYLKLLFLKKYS
Outline: (§2)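 5 × 10^5 HEK293/pcDNA3.1 or HEK293/R2 cells in 1 mL were incubated 2 hr at 37 °C with 50 μM topotecan or 5 μM mitoxantrone plus 1 or 2 μM modulator, with DMSO as the vehicle control. Cells were washed in cold PBS and resuspended in FACS buffer. Flow cytometry read FL1 (topotecan) or FL4 (mitoxantrone) over 50,000 events, normalized to wild-type cells.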

[8] = target: T1, Broad substrate specificity ATP-binding cassette transporter ABCG2; test: Inhibition of BCRP (unknown origin) expressed in wild type HEK293/pcDNA3.1 cells assessed as increase in intracellular topotecan accumulation at 1 to 2 uM after 2 hrs in presence of topotecan by flow cytometry analysis relative to control; type: cell-based; details: hek293, 2 h, dose 1-2 µM; outline: as §2
[9] = species on record: Homo sapiens; test: Selectivity index, ratio of EC50 for inhibition of P-gp (unknown origin) expressed in LCC6MDR cells assessed as reversal of mitoxantrone resistance to EC50 for inhibition of BCRP (unknown origin) expressed in HEK293/R2 cells assessed as reversal of mitoxantrone resistance; type: cell-based
Outline: (§3)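 Selectivity index is the EC50 in 2008/MRP1 or LCC6MDR divided by the EC50 in HEK293/R2. All three lines were measured by 5-day mitoxantrone co-incubation with modulator, with MTS/PMS read-out at 490 nm.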

[10] = target: T1, Broad substrate specificity ATP-binding cassette transporter ABCG2; test: Inhibition of BCRP (unknown origin) expressed in human HEK293/R2 cells assessed as increase in intracellular topotecan accumulation by measuring fold change at 2 uM after 2 hrs in presence of topotecan by flow cytometry analysis relative to control; type: cell-based; details: hek293/r2, 2 h; outline: as §2
[11] = target: T1, Broad substrate specificity ATP-binding cassette transporter ABCG2; test: Inhibition of BCRP (unknown origin) expressed in human HEK293/R2 cells assessed as increase in intracellular mitoxantrone accumulation by measuring fold change at 2 uM after 2 hrs in presence of mitoxantrone by flow cytometry analysis relative to control; type: cell-based; details: hek293/r2, 2 h; outline: as §2
[12] = target: T1, Broad substrate specificity ATP-binding cassette transporter ABCG2; test: Inhibition of BCRP (unknown origin) expressed in wild type HEK293/pcDNA3.1 cells assessed as increase in intracellular mitoxantrone accumulation at 1 to 2 uM after 2 hrs in presence of mitoxantrone by flow cytometry analysis relative to control; type: cell-based; details: hek293, 2 h, dose 1-2 µM; outline: as §2
[13] = target: T1, Broad substrate specificity ATP-binding cassette transporter ABCG2; test: Inhibition of BCRP (unknown origin) expressed in human HEK293/R2 cells assessed as increase in intracellular mitoxantrone accumulation by measuring fold change at 1 uM after 2 hrs in presence of mitoxantrone by flow cytometry analysis relative to control; type: cell-based; details: hek293/r2, 2 h; outline: as §2
[14] = species on record: Homo sapiens; test: Selectivity index, ratio of EC50 for inhibition of MRP1 (unknown origin) expressed in 2008/MRP1 cells assessed as reversal of mitoxantrone resistance to EC50 for inhibition of BCRP (unknown origin) expressed in HEK293/R2 cells assessed as reversal of mitoxantrone resistance; type: cell-based; outline: as §3
[15] = target: T2, BCRP (ABCG2) (Homo sapiens, UniProt Q9UNQ0); test: Inhibition of BCRP (unknown origin) expressed in HEK293/R2 cells assessed as conformational change by measuring increase in 5D3 shift at 10 uM preincubated for 15 mins followed by FITC mouse antihuman BCRP antibody addition measured after 30 mins by flow cytometry analysis; type: cell-based; details: HEK293/R2 cells expressing BCRP, time 45 min
T2 sequence (Q9UNQ0 whole entry): T1 sequence (Q9UNQ0 whole entry)
Outline: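 HEK293/R2 cells (5 x 10⁵) in FACS buffer (0.1 % BSA, 1 mM EDTA in PBS) were pre-incubated with compound for 15 min at 37 °C with shaking. FITC anti-human BCRP antibody (clone 5D3) was then added for 30 min at 37 °C. Cells were washed and read by flow cytometry (FL1, 50,000 events). Compound-only FITC background and the DMSO-control signal were subtracted, and the shift was expressed as % of the 1 µM Ko143 shift.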

fold change (FC) [7] | inhibition (INH) [8] | fold change (FC) [10] | Compound | Ratio EC50 [1] | IC50 [2] [µM] | Ratio EC50 [3] | Ratio EC50 [4] | Ratio EC50 [5] | Activity [6] | Ratio EC50 [9] | fold change (FC) [11] | inhibition (INH) [12] | fold change (FC) [13] | Ratio EC50 [14] | inhibition at 0.5 h, 10 µM [15] [%]
 |  |  | COC(=O)c1cccc(COc2c(-c3ccc(OCCOCCn4cc(CNc5ccccc5)nn4)cc3)oc3ccccc3c2=O)c1 | 23 | > 100 | 38 | 23 | 38 |  |  |  |  |  |  | 
7.2 | Not Active | 7 | COC(=O)c1cccc(COc2c(-c3ccc(OCCOCCn4cc(CN(C)Cc5ccccc5)nn4)cc3)oc3ccccc3c2=O)c1 | 286 | > 100 | 67 | 286 | 67 | inactive | 38 | 6.3 | Not Active | 6.2 | 40 | 
 |  |  | COC(=O)c1cccc(COc2c(-c3ccc(OCCOCCOCCN=[N+]=[N-])cc3)oc3ccccc3c2=O)c1 | 60 | 28.4 | 118 | 18 | 35 |  |  |  |  |  |  | 
 |  |  | COC(=O)c1cccc(COc2c(-c3ccc(OCCCCc4cn(CCOCCO)nn4)cc3)oc3ccccc3c2=O)c1 | 36 | 13.3 | 100 | 22 | 61 |  |  |  |  |  |  | 
 |  |  | COC(=O)c1cccc(COc2c(-c3ccc(OCCOCCOCCn4cc(CCCCOc5ccc(C=O)cc5)nn4)cc3)oc3ccccc3c2=O)c1 | 23 | 37.8 | 46 | 26 | 53 |  |  |  |  |  |  | 
 |  |  | CCOc1ccc(-c2nc3cc(-c4nc5cc(N6CCN(C)CC6)ccc5[nH]4)ccc3[nH]2)cc1 |  |  |  |  |  |  |  |  |  |  |  | 19
 |  |  | COC(=O)c1cccc(COc2c(-c3ccc(OCCOCCOCCn4cc(CN(C)Cc5ccccc5)nn4)cc3)oc3ccccc3c2=O)c1 | 35 | > 100 | 62 | 29 | 51 |  |  |  |  |  |  | 
 |  |  | C#CCCCCOc1ccc(-c2oc3ccccc3c(=O)c2OCc2cccc(C(=O)OC)c2)cc1 | 30 | > 100 | 23 | 24 | 19 |  |  |  |  |  |  | 
